Measured values from the array DNA melting data of Ke et al. (doi:10.1101/2024.01.08.574731).

What was measured:
[1] = folding enthalpy; higher = less favourable; fluorescence melt of hairpins on a sequencing array, two-state fit; details: sodium 0.088 M
Method in brief: (§1)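 Two-state fits, bootstrapped, provided melting temperature and folding enthalpy from Cy3 fluorescence normalised to pre-quench Cy3 and to control constructs. Library hairpins with annealed Cy3 and quencher oligos were imaged on a sequenced MiSeq flow cell in 50 mM Na-HEPES pH 8.0, 25 mM NaCl, at 2.5 °C intervals up to 60 °C. Four replicates were combined with inverse-variance weighting. A 9.35 °C upward shift was applied to fitted temperatures to match UV melts.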

[2] = melting temperature; fluorescence melt of hairpins on a sequencing array, two-state fit, raised by 9.35 °C to match UV melts; details: sodium 0.088 M
Method in brief: as §1

Sequence | folding enthalpy [1] [kcal/mol] | Tm [2] [°C]
GACGAGGGAAACCTCGCC (.(((((....))))).) | -14.3 | 52.3
GACGAGGGAAACTTCGTC (((((.(....).))))) | -40.8 | 49
GACGATGGAAACGTTGTC (((.(.(....).).))) | -22.2 | 34
GACGCAGGAAACCGCGTC (((((.(....).))))) | -37.3 | 56.9
GACGCAGGAAACTGCGCC (.(((((....))))).) | -13.5 | 50.2
GACGCCACGAAAGTGGTC (((..(((....)))))) | -8.49 | 32.1
GACGCCGAAAGGCCCGTC ((((((....)))..))) | -13.9 | 37
GACGCCGAAAGGCCGGTC ((((((....)))..))) | -15 | 42.6
GACGCCGAAAGGCTGTC ((((((....))).))) | -18.4 | 56.9
GACGCCGCGAAAGCGGTC (((..(((....)))))) | -6.05 | 34.8
GACGCCGGAAACGACGTC ((((.((....)).)))) | -44.8 | 57.5
GACGCGGGAAACCACGCC (.((.((....)).)).) | -12.4 | 34.6
GACGCGGGAAACCACGTC ((((.((....)).)))) | -40.9 | 52.1
GACGCGGGAAACCGCATC ((.((((....)))).)) | -13.4 | 40.1
GACGCGGGAAACTGCGTC (((((.(....).))))) | -35.2 | 64
GACGCTACGAAAGTAGTC (((..(((....)))))) | -13.2 | 35.9
GACGCTCCGAAAGGAGTC (((..(((....)))))) | -9.32 | 34.5
GACGGACCGAAAGGTGTC (((..(((....)))))) | -17.9 | 41.3
GACGGAGAAATCCGTC ((((((....)))))) | -38.5 | 59.1
GACGGAGGAAACTCCGCC (.(((((....))))).) | -14.9 | 48.2
GACGGCACGAAAGTGGTC (((..(((....)))))) | -14.6 | 34.5
GACGGCCCGAAAGGGGTC (((..(((....)))))) | -8.8 | 44.1
GACGGCCGAAAGGCGGTC (((.(((....))).))) | -25.1 | 67.9

Sequence | folding enthalpy [1] [kcal/mol] | Tm [2] [°C]
GACGGCCGAAAGGCTGTC (((.(((....))).))) | -28.1 | 68.8
GACGGCGAAAGCCAGGTC ((((((....)))..))) | -16.5 | 46.6
GACGGCGAAAGCCCGGTC ((((((....)))..))) | -13.2 | 48.1
GACGGCGAAAGCCTGTC ((((((....))).))) | -15.6 | 58.6
GACGGCGAAAGCCTTGTC ((((((....)))..))) | -12.3 | 43.9
GACGGCGCGAAAGCGGTC (((..(((....)))))) | -9.91 | 48.2
GACGGCGGAAACACCGTC (((((.(....).))))) | -42.4 | 54
GACGGCGGAAACGCCATC ((.((((....)))).)) | -13.2 | 41.1
GACGGCGGAAACGCCGCC (.(((((....))))).) | -8.56 | 54.9
GACGGGGCGAAAGCCGTC (((..(((....)))))) | -15.6 | 55.2
GACGGTGCGAAAGCAGTC (((..(((....)))))) | -16.9 | 39.9
GACGTAGGAAACTACGTC (((((((....))))))) | -44 | 63.3
GACGTAGGAAACTGCGTC ((((.((....)).)))) | -45.2 | 51.5
GACGTCGGAAACGACACC (..((((....))))..) | -10.5 | 29.3
GACGTCGGAAACGACGCC (.(((((....))))).) | -11.6 | 50.7
GACGTGAAAACGTC (((((....))))) | -32.7 | 61.8
GACGTGGAAACACGTC ((((((....)))))) | -33.4 | 67.6
GACGTGGGAAACCACGCC (.(((((....))))).) | -14 | 48.6
GACGTTGGAAACAACGTC (((((((....))))))) | -39.1 | 68
GACGTTGGAAACAGCGTC ((((.((....)).)))) | -39.6 | 52.1
GACGTTGGAAACAGTGTC (((..((....))..))) | -14.1 | 31.2
GACTACACGAAAGTGGTC (((..(((....)))))) | -14.2 | 40
GACTACGAAAGTAAAGTC ((((((....)))..))) | -23.3 | 36.5

Sequence | folding enthalpy [1] [kcal/mol] | Tm [2] [°C]
GACTACGAAAGTAAGGTC ((((((....)))..))) | -21.4 | 32.7
GACTACGAAAGTAGGTC ((((((....))).))) | -17.5 | 48.7
GACTACGAAAGTAGTC ((((((....)))))) | -28.4 | 66.5
GACTACGGAAACGTAGCC (.(((((....))))).) | -14.1 | 44.5
GACTAGACGAAAGTCGTC (((..(((....)))))) | -13 | 38.9
GACTAGGCGAAAGCCGTC (((..(((....)))))) | -8.71 | 50.4
GACTAGGGAAACCTAGTC (((((((....))))))) | -42.5 | 56.9
GACTATGGAAACATAGTC (((((((....))))))) | -46.8 | 54.5
GACTCCGAAAGGAAAGTC ((((((....)))..))) | -24.8 | 44.4
GACTCCGAAAGGAAGGTC ((((((....)))..))) | -22.1 | 38.3
GACTCCGAAAGGAGTGTC ((((((....)))..))) | -12.3 | 58.4
GACTCCGAAAGGATGTC ((((((....))).))) | -30.7 | 51
GACTCCGGAAACGAAGTC ((((.((....)).)))) | -29.4 | 37.1
GACTCGAAAGAGTC (((((....))))) | -32.1 | 61.2
GACTCGACGAAAGTCGTC (((..(((....)))))) | -8.01 | 31.4
GACTCTCCGAAAGGAGTC (((..(((....)))))) | -9.54 | 35.3
GACTCTGCGAAAGCAGTC (((..(((....)))))) | -7.87 | 32.2
GACTGACGAAAGTCCGTC (((.(((....))).))) | -29.4 | 49.2
GACTGAGAAATCAGTC ((((((....)))))) | -33 | 53.1
GACTGAGGAAACTCGGTC (((.(((....))).))) | -41.1 | 50.4
GACTGCGAAAGCATGTC ((((((....))).))) | -23.1 | 54.5
GACTGCGGAAACGTAGTC ((((.((....)).)))) | -39.6 | 52.6
GACTGGCGAAAGCCGTC (((.(((....)))))) | -11.5 | 67

Sequence | folding enthalpy [1] [kcal/mol] | Tm [2] [°C]
GACTGGGGAAACCCAATC ((.((((....)))).)) | -14.6 | 31.7
GACTGGGGAAACCCAGTC (((((((....))))))) | -40.3 | 66.6
GACTGGGGAAACCTGGTC (((..((....))..))) | -34.9 | 38.9
GACTGTGGAAACACAATC ((.((((....)))).)) | -15.5 | 31.6
GACTGTGGAAACATGGTC (((..((....))..))) | -28.7 | 37.9
GACTTCGGAAACGAAGCC (.(((((....))))).) | -15 | 45.6
GACTTGGGAAACTAAGTC (((((.(....).))))) | -28.2 | 42.5
GACTTTGCGAAAGCAGTC (((..(((....)))))) | -14.4 | 32.8
GAGAAACGAAAGTTACTC (((.(((....))).))) | -28.9 | 41.7
GAGAACCGAAAGGTACTC (((.(((....))).))) | -34.9 | 50.7
GAGAACGAAAGTTTTCTC ((((((....)))..))) | -30.2 | 38.4
GAGAACGGAAACGCTCTC ((((.((....)).)))) | -28.6 | 43.2
GAGAACGGAAACGTTCTC (((((((....))))))) | -41.8 | 64.7
GAGAAGCGAAAGCTCTC (((.(((....)))))) | -20.1 | 50.2
GAGAAGCGAAAGCTGCTC (((.(((....))).))) | -27.4 | 58.1
GAGAAGGGAAACCTTCTC (((((((....))))))) | -50.6 | 55.5
GAGAATGAAAATTCTC ((((((....)))))) | -31.8 | 46
GAGACAGGAAACTGCCTC (((.(((....))).))) | -39.7 | 42.3
GAGACAGGAAACTGTCCC (.(((((....))))).) | -13 | 39.4
GAGACAGGAAACTGTCTC (((((((....))))))) | -49.7 | 60.1
GAGACCACGAAAGTGCTC (((..(((....)))))) | -9.82 | 27.7
GAGACCCGAAAGGGCTC (((.(((....)))))) | -26.8 | 55.4
